High-throughput results as filed in PubChem.
An excerpt weighted towards active compounds, which were near 4.8% of everything screened.
UCH37 DUB inh = blocks the human deubiquitinase UCH37. inhibition, % (concentration not given with the values). AID 588478. Q9Y5K5. actives 0.33% (n = 330,000). purified proteasome/UCH37, Ub-AMC cleavage fluorescence;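 active means mean inhibition over replicate wells above about 20%, limit read from the data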;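 further: 0% = compound-free wells with enzyme and 100% = wells lacking proteasome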
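Test system – human UCH37 enzyme supplied as purified proteasome complex · Incubation – 30 min preincubation with enzyme, 25 min cleavage at room temperature · Detection – AMC fluorescence from Ub-AMC cleavage, excitation 355 nm, emission 460 nm · Benchmarks – no-proteasome wells (full inhibition) and compound-free wells (no inhibition)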
pPAFAH inh = inhibitors of human plasma PAF acetylhydrolase (pPAFAH) | inhibition, % at 3.39 µM | actives 1.5% (n = 330,000) | Q13093 | AID 463082 | recombinant pPAFAH, FP-rhodamine probe fluorescence polarization;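 active means inhibition above the mean inhibition across the screen plus 3 SD, cut at about 25% in these data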;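 further: inhibitors block binding of the rhodamine activity-based probe so polarization drops; 0% = enzyme with DMSO and 100% = wells lacking pPAFAH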
Target sequence (Q13093 whole entry, looked up): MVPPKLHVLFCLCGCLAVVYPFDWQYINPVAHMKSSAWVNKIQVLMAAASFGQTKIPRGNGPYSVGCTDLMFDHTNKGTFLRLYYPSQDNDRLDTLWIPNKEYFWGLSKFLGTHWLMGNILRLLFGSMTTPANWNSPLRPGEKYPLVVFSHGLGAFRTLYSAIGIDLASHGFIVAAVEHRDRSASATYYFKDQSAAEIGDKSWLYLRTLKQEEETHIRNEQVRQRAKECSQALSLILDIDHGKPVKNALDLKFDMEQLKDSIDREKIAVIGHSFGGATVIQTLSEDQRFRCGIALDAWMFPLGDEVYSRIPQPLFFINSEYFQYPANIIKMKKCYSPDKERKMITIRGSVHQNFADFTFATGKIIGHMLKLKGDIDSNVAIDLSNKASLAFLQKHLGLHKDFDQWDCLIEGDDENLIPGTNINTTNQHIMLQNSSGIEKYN
PAFAH1B3 FP inh = blocks human PAF acetylhydrolase 1B catalytic subunit 3. recombinant PAFAH1B3, FP-rhodamine probe, fluorescence polarization. inhibition, % at 3.39 µM. actives 0.28% (n = 340,000). AID 492972;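 active means inhibition above the screen-wide average of all tested compounds plus 3 SD, cut at about 25% in these data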;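 further: 0% = enzyme with DMSO only and 100% = wells lacking PAFAH1B3 protein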
NR3A LBD binder = modulators (binders) of human NR3A ligand-binding domain | NR3A LBD differential scanning fluorimetry, Tm shift; 0% = protein alone, 100% = glycine-bound protein | Tm shift relative to glycine control, % at 25 µM | actives 2.5% (n = 340,000);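 active means melting temperature shift of at least 10% of the positive control shift, at one fixed dose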
PAFAH2 inh = PAFAH2 (human) inhibition; recombinant PAFAH2, FP-rhodamine activity probe, fluorescence polarization; inhibition, % at 3.39 µM; actives 0.99% (n = 340,000); AID 492956;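 active means inhibition above the mean over all tested compounds plus 3 SD, cut at about 30% in these data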;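 further: inhibitors block probe labeling of enzyme so polarization drops; 0% = enzyme with DMSO and 100% = wells lacking PAFAH2 protein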
PAFAH1B2 inh = blocks human PAF acetylhydrolase 1b catalytic subunit 2. recombinant PAFAH1B2, FP-rhodamine activity probe, fluorescence polarization. actives 1.2% (n = 340,000). P68402. AID 492953. inhibition, % at 3.39 µM;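 active means inhibition above the mean of all tested compounds plus 3 SD, cut at about 24% in these data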;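 further: 0% = enzyme with DMSO and 100% = wells lacking PAFAH1B2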
* marks the source's active call; other numbers are inactive results; · = no result given.

SMILES | UCH37 DUB inh | pPAFAH inh | PAFAH1B3 FP inh | NR3A LBD binder | PAFAH2 inh | PAFAH1B2 inh
O=c1nc(NN=C/C=C/c2ccccc2)cn[nH]1 | -4.5 | · | · | · | · | ·
Cc1ccc(C(=O)NC(NC(=S)Nc2ccc(S(N)(=O)=O)cc2)C(Cl)(Cl)Cl)cc1 (centres undefined) | 4.3 | -29.6 | -55.8 | 19.5* | -78.7 | -32.3
COc1ccc(N=Nc2cc(OC)c(N)cc2OC)cc1 | 15.7 | · | 6.0 | 0.5 | -0.6 | 3.6
Oc1ccc(/C=N/NC(=S)Nc2cccnc2)cc1O | · | 33.1* | 13.0 | -14.3 | 13.2 | 2.3
CC(C)CNC(=O)c1cc(=O)[nH]c2ccc(S(=O)(=O)Nc3ccc(F)cc3)cc12 | 1.6 | 27.5* | 9.1 | -0.6 | -9.2 | 11.6
CCOc1ccc(C(=O)NCC(=O)OCc2c(F)cccc2Cl)cc1OCC | · | 2.4 | 1.4 | 13.7* | -10.6 | 4.3
COc1ccc2oc(C(=O)N(C)CCOc3ccccc3)c(C)c2c1 | -1.5 | 6.5 | 10.4 | 1.8 | 16.4 | 2.6
Cc1c(C=NNC(=O)C(C)(C)Oc2ccc(Cl)cc2)cnn1C | -1.8 | · | · | · | · | ·
O=S(=O)(/C=C/C=C/S(=O)(=O)c1ccccc1)c1ccccc1 | · | · | -1.4 | 12.6* | 4.2 | 1.0
COc1ccc(NC(=O)Nc2cc3oc4ccccc4c3cc2OC)cc1 | -33.7 | 12.3 | 4.8 | 13.1* | 4.2 | 0.9
Cc1ccc(Nc2ccc(C(N)=O)cc2[N+](=O)[O-])cc1C | 26.5* | 17.1 | 3.5 | -1.0 | -11.2 | -5.8
COC(=O)c1cc(Br)ccc1NC(=O)Nc1ccccc1 | -1.1 | -0.9 | 4.9 | -13.1 | -1.9 | 4.1
O=C(N/N=C/c1coc2ccccc2c1=O)c1ccncc1 | · | · | 13.2 | 1.8 | -2.1 | 6.9
Cc1nn(Cc2ccccc2)c(Cl)c1C=NNC(=O)CNc1cccc(C(F)(F)F)c1 | 3.2 | · | · | · | · | ·
Cc1csc(NC(=O)c2cc(C)nc3ccccc23)n1 | 2.0 | -5.1 | -0.7 | -1.1 | -5.7 | 1.7
CC(=O)Nc1ccc(S(=O)(=O)N(C)CC(=O)NN=Cc2cccc(O)c2)cc1 | 0.8 | · | · | · | · | ·
Cc1cccc(N=Cc2cc3c(cc2[N+](=O)[O-])OCO3)c1 | 4.2 | 27.8* | 14.3 | -5.5 | 5.5 | 4.0
Cc1c(C(C)(C)O)[nH]c2cc(C(F)(F)F)ccc12 | -0.9 | 0.9 | 1.1 | -1.9 | 1.9 | 7.3
CCOC(=O)c1ccc(NC(C)=O)c([N+](=O)[O-])c1 | 6.1 | 4.0 | 2.4 | -0.1 | 3.5 | 4.3
O=[N+]([O-])c1cccc(S(=O)(=O)c2ccc(NCCO)c([N+](=O)[O-])c2)c1 | 31.5* | 0.4 | -0.7 | -38.4 | 1.1 | -2.8
Cc1nc2ccc(S(=O)(=O)NCC(=O)NCCc3ccc(Cl)cc3)cc2s1 | 3.2 | 6.3 | 5.4 | -0.2 | 9.8 | 24.5*
COC(=O)c1ccc(N2CCOCC2)c(NC(=O)Nc2cccc(OC)c2)c1 | 4.1 | -2.5 | 8.0 | -1.0 | 6.5 | 1.6
CCOc1ccccc1N(C(=O)CNC(=O)c1ccco1)C(C(=O)NC(C)(C)C)c1ccncc1 (centres undefined) | 1.3 | 5.7 | 13.1 | 395.4* | 9.0 | 5.8
O=C(CSCc1ccc(Br)cc1)N1CCOCC1 | -2.2 | 4.7 | 2.8 | -0.1 | 4.5 | 26.3*
O=C(Oc1ccc(/C=N/NC(=O)c2ccccc2O)cc1)c1ccccc1 | · | 1.1 | -0.8 | 13.4* | -1.3 | -1.8
Cc1nnc(NC(=O)c2ccc(-c3ccc([N+](=O)[O-])cc3)o2)s1 | 6.6 | 5.8 | 7.8 | -22.5 | 5.1 | 3.8
Cc1ccc(C(=O)N2CCN(c3ccc(NC(=S)NC(=O)Cc4ccccc4)cc3)CC2)cc1 | 4.7 | 25.1* | 9.4 | 0.2 | 5.5 | 0.8
COc1cccc(C(=O)Nc2ccc3c(c2)C(=O)c2ccccc2C3=O)c1 | 5.2 | 11.4 | -1.0 | 15.9* | 10.3 | -2.1
Nc1cc(=O)[nH]c(SCc2ccccc2Cl)n1 | 2.8 | -4.6 | -1.2 | -1.0 | 2.2 | 0.8
O=C(NCCc1ccccc1)C1CCCN(S(=O)(=O)c2cnc[nH]2)C1 (centres undefined) | 4.4 | -0.2 | 6.4 | 0.1 | -1.2 | 5.9
